{"source": "ChEMBL document CHEMBL1139384", "about": "“First Cdc7 kinase inhibitors: pyrrolopyridinones as potent and orally active antitumor agents. 2. Lead discovery” (J Med Chem, 2009)", "key": {"[1]": {"target": "Cyclin-dependent kinase 9 (Homo sapiens, UniProt P50750)", "sequence (P50750 whole entry)": "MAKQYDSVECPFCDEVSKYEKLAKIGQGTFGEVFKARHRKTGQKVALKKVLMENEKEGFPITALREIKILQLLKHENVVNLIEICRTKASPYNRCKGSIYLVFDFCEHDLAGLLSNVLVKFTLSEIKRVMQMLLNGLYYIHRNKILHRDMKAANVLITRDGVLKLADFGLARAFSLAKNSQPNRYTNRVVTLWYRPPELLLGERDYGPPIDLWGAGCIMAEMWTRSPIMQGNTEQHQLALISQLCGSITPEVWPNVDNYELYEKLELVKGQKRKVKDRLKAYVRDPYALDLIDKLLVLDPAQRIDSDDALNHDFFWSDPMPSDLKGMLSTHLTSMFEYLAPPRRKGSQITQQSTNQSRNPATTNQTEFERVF", "assay": "Inhibition of CDK9"}, "HeLa [2]": {"system": "HeLa", "assay": "Cell cycle arrest in human HeLa cells assessed as accumulation at G1/S phase at 3 uM by fluorescence activated cell sorting", "format": "functional, cell-based", "how_it_was_run": "(§1)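 Logarithmically growing HeLa cells exposed to 3 µM for set times, labelled with 50 µM BrdU, fixed in 70% ethanol. DNA content by propidium iodide with RNase A, 30 min at 37 °C; BrdU by FITC anti-BrdU after 2N HCl denaturation; percent positive cells by FACS.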"}, "[3]": {"target": "cAMP-dependent protein kinase catalytic subunit alpha (Homo sapiens, UniProt P17612)", "assay": "Inhibition of PKAalpha"}, "[4]": {"target": "Mitogen-activated protein kinase 11 (Homo sapiens, UniProt Q15759)", "sequence (Q15759 whole entry)": "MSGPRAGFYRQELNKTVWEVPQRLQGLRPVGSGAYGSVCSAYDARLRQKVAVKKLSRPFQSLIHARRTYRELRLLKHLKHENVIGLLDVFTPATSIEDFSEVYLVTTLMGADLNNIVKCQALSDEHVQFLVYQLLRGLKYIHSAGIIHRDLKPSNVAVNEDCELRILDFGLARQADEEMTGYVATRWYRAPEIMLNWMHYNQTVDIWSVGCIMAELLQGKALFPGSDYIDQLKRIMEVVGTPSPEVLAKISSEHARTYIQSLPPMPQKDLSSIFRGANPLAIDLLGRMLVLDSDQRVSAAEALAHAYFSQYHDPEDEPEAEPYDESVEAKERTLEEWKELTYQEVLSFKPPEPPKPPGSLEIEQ", "assay": "Inhibition of P38beta"}, "[5]": {"target": "Cyclin-dependent kinase 5/CDK5 activator 1 (Homo sapiens, UniProt Q00535)", "sequence (Q00535 whole entry)": "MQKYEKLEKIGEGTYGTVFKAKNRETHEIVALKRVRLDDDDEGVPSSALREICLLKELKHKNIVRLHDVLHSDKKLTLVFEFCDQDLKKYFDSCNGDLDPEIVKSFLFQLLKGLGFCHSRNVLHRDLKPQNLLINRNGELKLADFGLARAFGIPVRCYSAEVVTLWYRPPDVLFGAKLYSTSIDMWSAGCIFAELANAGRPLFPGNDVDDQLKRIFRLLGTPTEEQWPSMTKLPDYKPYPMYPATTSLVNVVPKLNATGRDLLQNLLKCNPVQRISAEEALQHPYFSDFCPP", "sequence (Q15078 whole entry, further chain)": "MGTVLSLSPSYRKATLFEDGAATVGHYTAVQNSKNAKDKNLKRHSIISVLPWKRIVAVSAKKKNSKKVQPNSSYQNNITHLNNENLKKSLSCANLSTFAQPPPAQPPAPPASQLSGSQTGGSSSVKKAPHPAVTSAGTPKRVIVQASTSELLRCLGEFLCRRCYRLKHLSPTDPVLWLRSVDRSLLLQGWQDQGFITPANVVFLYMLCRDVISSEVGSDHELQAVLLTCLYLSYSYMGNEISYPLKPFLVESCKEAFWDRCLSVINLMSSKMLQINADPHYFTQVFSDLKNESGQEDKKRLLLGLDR", "assay": "Inhibition of CDK5/p25", "format": "protein-complex assay"}, "[6]": {"target": "Mast/stem cell growth factor receptor Kit (Homo sapiens, UniProt P10721)", "sequence (P10721 whole entry)": "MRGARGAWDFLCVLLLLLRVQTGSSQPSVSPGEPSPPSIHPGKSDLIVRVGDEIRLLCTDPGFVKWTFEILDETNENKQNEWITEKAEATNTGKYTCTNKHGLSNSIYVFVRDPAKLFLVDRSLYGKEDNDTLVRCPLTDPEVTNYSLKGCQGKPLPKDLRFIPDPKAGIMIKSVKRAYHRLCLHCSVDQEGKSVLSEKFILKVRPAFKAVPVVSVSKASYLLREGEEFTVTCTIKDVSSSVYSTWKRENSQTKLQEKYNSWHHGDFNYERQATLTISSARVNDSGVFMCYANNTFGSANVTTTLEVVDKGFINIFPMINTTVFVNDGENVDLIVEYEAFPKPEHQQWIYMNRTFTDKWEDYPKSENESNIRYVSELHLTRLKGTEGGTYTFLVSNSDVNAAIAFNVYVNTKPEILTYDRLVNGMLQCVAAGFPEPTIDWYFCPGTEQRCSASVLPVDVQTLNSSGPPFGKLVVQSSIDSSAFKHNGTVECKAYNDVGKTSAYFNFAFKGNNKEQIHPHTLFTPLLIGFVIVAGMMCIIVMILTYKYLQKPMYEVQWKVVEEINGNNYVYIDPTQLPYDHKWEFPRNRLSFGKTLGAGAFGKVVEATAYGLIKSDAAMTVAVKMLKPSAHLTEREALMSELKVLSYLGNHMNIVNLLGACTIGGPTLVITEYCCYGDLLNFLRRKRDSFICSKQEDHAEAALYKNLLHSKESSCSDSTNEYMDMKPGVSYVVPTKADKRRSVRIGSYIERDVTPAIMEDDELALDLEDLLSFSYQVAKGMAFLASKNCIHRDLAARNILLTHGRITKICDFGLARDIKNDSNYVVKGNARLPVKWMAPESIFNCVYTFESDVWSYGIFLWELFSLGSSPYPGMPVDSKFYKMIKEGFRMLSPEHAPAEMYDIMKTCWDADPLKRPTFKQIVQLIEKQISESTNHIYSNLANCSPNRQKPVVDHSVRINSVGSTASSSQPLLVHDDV", "assay": "Inhibition of KIT"}, "[7]": {"assay": "Inhibition of Cdk1b"}, "[8]": {"assay": "Clearance in Wistar rat at 10 mg/kg, iv administered as single dose", "format": "ADME, organism-based", "set-up": "dose 10 mg/kg, route intravenous", "settings": "in vivo", "how_it_was_run": "(§2)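 Single iv or oral dose in 5% dextrose to overnight-fasted animals. Nu/Nu mice: males, 3 per route, saphenous bleeds to 24 h. Han-Wistar rats: males, 3 per route, jugular bleeds to 24 h. Beagle dogs: 2 per sex, iv and po crossover 2 weeks apart, jugular bleeds to 48 h. Plasma by LC/MS/MS; noncompartmental parameters, AUC by linear trapezoid with extrapolation.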"}, "[9]": {"assay": "Volume of distribution at steady state in nu/nu mouse at 10 mg/kg, iv administered as single dose", "format": "ADME, organism-based", "set-up": "dose 10 mg/kg, route intravenous", "settings": "in vivo, read-out: Vdss", "how_it_was_run": "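Overnight-fasted male Nu/Nu mice got a single 10 mg/kg dose in 5% dextrose, iv or po, three mice per route. Saphenous blood was drawn at 0.083 (iv) or 0.25 (po), 0.5, 1, 6 and 24 h. Plasma was assayed by LC/MS/MS and analysed noncompartmentally. Tmax is the observed peak time, Vss = CL·MRT, and F is the ratio of dose-normalized AUC∞ po/iv.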"}, "[10]": {"assay": "Half life in Beagle dog at 5 mg/kg, iv administered as single dose", "format": "ADME, organism-based, Canis lupus familiaris", "set-up": "dose 5 mg/kg, route intravenous", "settings": "in vivo", "how_it_was_run": "as §2"}, "[11]": {"target": "Fibroblast growth factor receptor 1 (Homo sapiens, UniProt P11362)", "sequence (P11362 whole entry)": "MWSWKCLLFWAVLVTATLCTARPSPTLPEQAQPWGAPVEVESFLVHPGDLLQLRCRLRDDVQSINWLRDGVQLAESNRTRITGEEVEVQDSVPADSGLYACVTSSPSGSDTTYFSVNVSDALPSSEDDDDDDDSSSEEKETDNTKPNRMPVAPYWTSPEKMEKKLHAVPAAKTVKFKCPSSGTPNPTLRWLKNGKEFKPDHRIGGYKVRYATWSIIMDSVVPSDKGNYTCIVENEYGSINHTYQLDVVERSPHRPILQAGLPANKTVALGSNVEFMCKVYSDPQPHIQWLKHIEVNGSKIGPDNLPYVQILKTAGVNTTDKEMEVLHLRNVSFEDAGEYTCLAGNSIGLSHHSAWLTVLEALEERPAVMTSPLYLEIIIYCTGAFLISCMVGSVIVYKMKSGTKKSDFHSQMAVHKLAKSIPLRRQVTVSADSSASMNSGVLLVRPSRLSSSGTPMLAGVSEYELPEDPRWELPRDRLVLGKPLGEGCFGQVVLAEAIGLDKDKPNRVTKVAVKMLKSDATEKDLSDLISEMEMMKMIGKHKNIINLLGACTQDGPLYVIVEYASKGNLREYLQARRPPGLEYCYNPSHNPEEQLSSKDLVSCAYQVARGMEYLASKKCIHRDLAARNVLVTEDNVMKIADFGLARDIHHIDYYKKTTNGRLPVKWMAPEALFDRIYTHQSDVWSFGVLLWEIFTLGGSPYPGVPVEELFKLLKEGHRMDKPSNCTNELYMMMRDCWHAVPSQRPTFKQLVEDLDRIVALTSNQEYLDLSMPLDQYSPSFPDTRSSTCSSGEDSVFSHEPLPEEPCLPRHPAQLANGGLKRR", "assay": "Inhibition of FGFR1"}, "HeLa [12]": {"system": "HeLa", "assay": "Inhibition of DNA synthesis in human HeLa cells at 3 uM assessed as bromodeoxyuridine incorporation after 3 hrs", "format": "functional", "set-up": "scale not given: the % may be the effect or the level left", "how_it_was_run": "as §1"}, "[13]": {"target": "Serine/threonine-protein kinase PLK1 (Homo sapiens, UniProt P53350)", "sequence (P53350 whole entry)": "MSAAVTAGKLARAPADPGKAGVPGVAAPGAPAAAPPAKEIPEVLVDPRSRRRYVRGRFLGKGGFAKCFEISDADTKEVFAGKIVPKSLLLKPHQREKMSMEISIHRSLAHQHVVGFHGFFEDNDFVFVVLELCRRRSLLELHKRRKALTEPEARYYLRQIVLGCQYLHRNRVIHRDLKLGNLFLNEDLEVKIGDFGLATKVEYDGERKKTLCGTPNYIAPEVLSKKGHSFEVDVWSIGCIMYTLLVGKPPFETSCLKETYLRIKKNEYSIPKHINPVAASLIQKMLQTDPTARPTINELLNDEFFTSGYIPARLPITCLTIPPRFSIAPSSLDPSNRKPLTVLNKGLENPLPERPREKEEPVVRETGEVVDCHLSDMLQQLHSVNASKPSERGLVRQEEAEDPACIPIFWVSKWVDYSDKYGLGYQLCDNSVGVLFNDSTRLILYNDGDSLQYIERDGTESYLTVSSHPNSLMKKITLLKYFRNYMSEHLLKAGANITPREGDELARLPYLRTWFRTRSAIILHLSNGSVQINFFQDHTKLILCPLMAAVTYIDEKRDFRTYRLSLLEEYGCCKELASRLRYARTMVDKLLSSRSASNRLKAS"}, "Mus musculus": {"system": "Mus musculus", "assay": "Inhibition of human Cdc7 in human A2780 cells xenografted in CDI nu/nu mouse assessed as inhibition of Ser53 phosphorylation of Mcm2 protein at 60 mg/kg, po first dose administered at 6 hrs and second dose 3 hrs after first dose by Western blot", "format": "functional, organism-based", "set-up": "dose 60 mg/kg", "how_it_was_run": "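A2780 human ovarian carcinoma grown subcutaneously in CDI nu/nu mice. Two oral doses of 60 mg/kg were given within 6 h, the second 3 h after the first. Tumors were explanted and analysed by Western blot for MCM2 phosphorylated at Ser40 and Ser53, with total MCM2 and tubulin as loading controls. Vehicle-treated tumors served as controls.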"}, "[14]": {"assay": "AUC (0 to infinity) in nu/nu mouse at 10 mg/kg, po administered as single dose", "format": "ADME, organism-based", "set-up": "time infinity, dose 10 mg/kg, route oral", "settings": "plasma", "how_it_was_run": "as §2"}, "[15]": {"assay": "Clearance in Beagle dog at 5 mg/kg, iv administered as single dose", "format": "ADME, organism-based, Canis lupus familiaris", "set-up": "dose 5 mg/kg, route intravenous", "settings": "in vivo", "how_it_was_run": "as §2"}, "HeLa [16]": {"system": "HeLa", "assay": "Inhibition of DNA synthesis in human HeLa cells at 3 uM assessed as bromodeoxyuridine incorporation", "format": "functional", "set-up": "scale not given: the % may be the effect or the level left", "how_it_was_run": "as §1"}, "[17]": {"assay": "Cmax in Beagle dog at 5 mg/kg, iv administered as single dose", "format": "ADME, organism-based, Canis lupus familiaris", "set-up": "dose 5 mg/kg, route intravenous", "settings": "in vivo", "how_it_was_run": "as §2"}, "[18]": {"target": "T1, Cell division cycle 7-related protein kinase (Homo sapiens, UniProt O00311)", "T1 sequence (O00311 whole entry, looked up)": "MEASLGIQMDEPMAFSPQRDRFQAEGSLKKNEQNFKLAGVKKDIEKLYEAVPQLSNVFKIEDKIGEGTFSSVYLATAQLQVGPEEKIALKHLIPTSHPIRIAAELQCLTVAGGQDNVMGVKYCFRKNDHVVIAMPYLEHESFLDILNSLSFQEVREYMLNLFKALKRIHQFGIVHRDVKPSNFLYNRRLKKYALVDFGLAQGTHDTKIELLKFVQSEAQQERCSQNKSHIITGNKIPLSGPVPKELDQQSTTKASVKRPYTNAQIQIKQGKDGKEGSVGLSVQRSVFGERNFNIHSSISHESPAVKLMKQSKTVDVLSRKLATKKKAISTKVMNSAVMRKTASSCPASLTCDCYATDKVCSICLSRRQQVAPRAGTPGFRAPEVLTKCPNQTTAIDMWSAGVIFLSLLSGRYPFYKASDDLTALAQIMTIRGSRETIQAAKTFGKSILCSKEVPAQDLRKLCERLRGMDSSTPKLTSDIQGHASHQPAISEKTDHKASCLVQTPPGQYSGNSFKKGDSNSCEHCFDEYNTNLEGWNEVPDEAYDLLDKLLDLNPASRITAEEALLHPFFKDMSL", "assay": "Inhibition of human Cdc7 in human A2780 cells assessed as inhibition of Ser40 phosphorylation of Mcm2 protein after 4 hrs", "format": "cell-based", "how_it_was_run": "(§3)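 A2780 cells exposed for 4 h to a range of concentrations, then lysed in 50 mmol/L Tris-HCl pH 6.8, 1% SDS, 1 mmol/L DTT and sonicated 10 s. 15 µg protein per lane ([…]) was taken for Western blot with phospho-specific antibodies to MCM2 Ser40 and Ser53.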"}, "[19]": {"assay": "Cmax in Wistar rat at 10 mg/kg, iv administered as single dose", "format": "ADME, organism-based", "set-up": "dose 10 mg/kg, route intravenous", "settings": "in vivo", "how_it_was_run": "as §2"}, "Cytochrome P450 1A2": {"target": "Cytochrome P450 1A2 (Homo sapiens, UniProt P05177)", "assay": "Inhibition of human CYP1A2", "format": "ADME"}, "[20]": {"assay": "AUC (0 to infinity) in nu/nu mouse at 10 mg/kg, iv administered as single dose", "format": "ADME, organism-based", "set-up": "dose 10 mg/kg, route intravenous, time infinity", "settings": "plasma", "how_it_was_run": "as §2"}, "[21]": {"assay": "Inhibition of PDGFR"}, "Rattus norvegicus [22]": {"system": "Rattus norvegicus", "assay": "Oral bioavailability in Wistar rat at 20 mg/kg, po administered as single dose", "settings": "in vivo"}, "[23]": {"assay": "Cmax in nu/nu mouse at 10 mg/kg, po administered as single dose", "format": "ADME, organism-based", "set-up": "dose 10 mg/kg, route oral", "settings": "in vivo", "how_it_was_run": "as §2"}, "[24]": {"target": "ALK tyrosine kinase receptor (Homo sapiens, UniProt Q9UM73)", "assay": "Inhibition of ALK"}, "L-363": {"system": "L-363", "assay": "Antiproliferative activity against human L363 cells after 72 hrs by luciferase based assay", "format": "functional, cell-based", "settings": "L-363, 72 h", "how_it_was_run": "(§4)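 Cells seeded at 2500–5000/well in complete medium (RPMI1640, McCoy's or DMEM with 10% FCS, by line); compound added after 24 h, 72 h at 37 °C, 5% CO2.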"}, "[25]": {"target": "Serine/threonine-protein kinase Nek6 (Homo sapiens, UniProt Q9HC98)", "sequence (Q9HC98 whole entry)": "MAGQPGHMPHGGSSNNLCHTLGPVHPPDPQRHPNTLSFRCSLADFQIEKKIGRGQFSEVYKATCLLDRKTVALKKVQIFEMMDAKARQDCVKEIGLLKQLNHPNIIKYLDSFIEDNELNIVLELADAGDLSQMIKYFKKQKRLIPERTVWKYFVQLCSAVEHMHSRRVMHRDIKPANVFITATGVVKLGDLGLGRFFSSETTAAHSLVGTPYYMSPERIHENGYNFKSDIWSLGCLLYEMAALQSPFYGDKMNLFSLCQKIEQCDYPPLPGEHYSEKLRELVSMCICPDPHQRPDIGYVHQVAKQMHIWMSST", "assay": "Inhibition of NEK6"}, "[26]": {"assay": "Antiproliferative activity against human […] cells after 72 hrs by luciferase based assay", "format": "functional, cell-based", "how_it_was_run": "as §4"}, "Rattus norvegicus [27]": {"system": "Rattus norvegicus", "assay": "Antitumor activity against DMBA-induced mammary carcinoma in CD OFA rat assessed as duration of tumor stabilization maintenance at 20 mg/kg, po administered for 10 days", "format": "functional", "how_it_was_run": "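DMBA tumors induced in female CD OFA rats by single intragastric 20 mg DMBA in sesame oil; after about 50 days, rats with a mammary tumor of at least 1 cm given 20 mg/kg orally twice daily for 10 days in glucose solution, or vehicle; 10 per group; tumor volume by Vernier calipers.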"}, "HeLa [28]": {"system": "HeLa", "assay": "Inhibition of DNA synthesis in human HeLa cells at 3 uM assessed as bromodeoxyuridine incorporation after 6 hrs", "format": "functional", "set-up": "scale not given: the % may be the effect or the level left", "how_it_was_run": "as §1"}, "[29]": {"target": "T1, Cell division cycle 7-related protein kinase", "assay": "Inhibition of human Cdc7 in human A2780 cells assessed as inhibition of Ser53 phosphorylation of Mcm2 protein after 4 hrs", "format": "cell-based", "how_it_was_run": "as §3"}, "[30]": {"assay": "Inhibition of Cdk2E"}, "[31]": {"assay": "Renal clearance in Wistar rat at 10 mg/kg, iv administered as single dose", "format": "ADME, organism-based, Kidney", "set-up": "dose 10 mg/kg, route intravenous", "settings": "in vivo, read-out: CL_renal (converted)", "how_it_was_run": "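Overnight-fasted male Han-Wistar rats got a single 10 mg/kg iv dose in 5% dextrose, three per leg. Jugular blood was drawn from 0.083 to 24 h. Urine was collected over 0–6 and 6–24 h. Plasma and urine were assayed by LC/MS/MS and analysed noncompartmentally. Vss = CL·MRT.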"}}, "note": "Calls of active or inactive are those of the source. No cut-off for these calls is given here."}
{"smiles": "Nc1nccc(-c2cc3c([nH]2)[C@@H](CCF)CNC3=O)n1", "values": [{"measurement": "IC50", "setting": "[1]", "result": 0.028, "unit": "µM"}, {"measurement": "Activity", "setting": "HeLa [2]", "result": "Active"}, {"measurement": "IC50", "setting": "[3]", "result": "> 4", "unit": "µM"}, {"measurement": "IC50", "setting": "[4]", "result": "> 4", "unit": "µM"}, {"measurement": "IC50", "setting": "[5]", "result": 1.62, "unit": "µM"}, {"measurement": "IC50", "setting": "[6]", "result": "> 4", "unit": "µM"}, {"measurement": "IC50", "setting": "[7]", "result": 0.03, "unit": "µM"}, {"measurement": "clearance", "setting": "[8]", "result": 30, "unit": "mL/min/kg"}, {"measurement": "Vd", "setting": "[9]", "result": 2.6, "unit": "L/kg"}, {"measurement": "half-life", "setting": "[10]", "result": 36, "unit": "min"}, {"measurement": "IC50", "setting": "[11]", "result": "> 4", "unit": "µM"}, {"measurement": "Activity", "setting": "HeLa [12]", "result": 28, "unit": "%"}, {"measurement": "IC50", "setting": "[13]", "result": 0.574, "unit": "µM"}, {"measurement": "Activity", "setting": "Mus musculus", "result": "Active"}, {"measurement": "AUC(0-inf)", "setting": "[14]", "result": 5, "unit": "µM·h"}, {"measurement": "clearance", "setting": "[15]", "result": 53.3, "unit": "mL/min/kg"}, {"measurement": "Activity", "setting": "HeLa [16]", "result": 35, "unit": "%"}, {"measurement": "Cmax", "setting": "[17]", "result": 8.9, "unit": "µM"}, {"measurement": "MED", "setting": "[18]", "result": 0.6, "unit": "µM"}, {"measurement": "Cmax", "setting": "[19]", "result": 15.7, "unit": "µM"}, {"measurement": "Activity", "setting": "Cytochrome P450 1A2", "result": "Not Active"}, {"measurement": "AUC(0-inf)", "setting": "[20]", "result": 9.5, "unit": "µM·h"}, {"measurement": "IC50", "setting": "[21]", "result": "> 4", "unit": "µM"}, {"measurement": "F", "setting": "Rattus norvegicus [22]", "result": 33, "unit": "%"}, {"measurement": "Cmax", "setting": "[23]", "result": 2.6, "unit": "µM"}, {"measurement": "IC50", "setting": "[24]", "result": "> 4", "unit": "µM"}, {"measurement": "IC50", "setting": "L-363", "result": 1.3, "unit": "µM"}, {"measurement": "IC50", "setting": "[25]", "result": "> 4", "unit": "µM"}, {"measurement": "IC50", "setting": "[26]", "result": 0.4, "unit": "µM"}, {"measurement": "Activity", "setting": "Rattus norvegicus [27]", "result": 35, "unit": "days"}, {"measurement": "Activity", "setting": "HeLa [28]", "result": 16, "unit": "%"}, {"measurement": "MED", "setting": "[29]", "result": 0.6, "unit": "µM"}, {"measurement": "IC50", "setting": "[30]", "result": 0.67, "unit": "µM"}, {"measurement": "CL renal", "setting": "[31]", "result": 18.3, "unit": "mL/min/kg"}]}
